Laboratory results from article PMC4134960 (Pharmacological research : the official journal of the …, 2014).
Like-named read-outs stand apart in the source and are kept apart here.

Columns and labels:
[1] = cited from earlier work; for PSA (polar surface area): ref Moreno-Sanz et al., 2013
[2] = target: T1, FAAH (Mus musculus, UniProt O08914); details: cited from earlier work; for Brain ID50: inhibition of brain FAAH activity after systemic administration in mice, ref Moreno-Sanz et al., 2013
T1 sequence (O08914 1-579): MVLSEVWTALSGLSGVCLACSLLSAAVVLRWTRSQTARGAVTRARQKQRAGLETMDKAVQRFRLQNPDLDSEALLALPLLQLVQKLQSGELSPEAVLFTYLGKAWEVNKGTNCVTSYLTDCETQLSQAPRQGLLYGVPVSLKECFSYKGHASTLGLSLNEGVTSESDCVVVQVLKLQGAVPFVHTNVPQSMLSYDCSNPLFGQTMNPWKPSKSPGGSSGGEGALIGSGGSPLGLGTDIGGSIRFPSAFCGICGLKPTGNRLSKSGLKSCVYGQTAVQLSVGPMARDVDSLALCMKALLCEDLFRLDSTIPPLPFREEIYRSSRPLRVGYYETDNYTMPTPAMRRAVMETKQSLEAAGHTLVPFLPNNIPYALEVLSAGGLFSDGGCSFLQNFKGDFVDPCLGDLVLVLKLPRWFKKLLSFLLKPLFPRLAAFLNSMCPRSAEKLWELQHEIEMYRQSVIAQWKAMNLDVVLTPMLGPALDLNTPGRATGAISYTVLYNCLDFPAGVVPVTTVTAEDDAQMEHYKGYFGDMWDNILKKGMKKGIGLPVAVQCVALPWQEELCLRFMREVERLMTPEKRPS

[3] = tested on: wild-type MDCKII cells; experiment: Transepithelial transport in monolayers of wild-type MDCKII cells
[4] = target: T2, murine Abcg2 (Mus musculus, UniProt Q7TMS5); experiment: Transepithelial transport in monolayers of MDCKII cells over-expressing Abcg2; format: in vitro ADME
T2 sequence (Q7TMS5 1-657): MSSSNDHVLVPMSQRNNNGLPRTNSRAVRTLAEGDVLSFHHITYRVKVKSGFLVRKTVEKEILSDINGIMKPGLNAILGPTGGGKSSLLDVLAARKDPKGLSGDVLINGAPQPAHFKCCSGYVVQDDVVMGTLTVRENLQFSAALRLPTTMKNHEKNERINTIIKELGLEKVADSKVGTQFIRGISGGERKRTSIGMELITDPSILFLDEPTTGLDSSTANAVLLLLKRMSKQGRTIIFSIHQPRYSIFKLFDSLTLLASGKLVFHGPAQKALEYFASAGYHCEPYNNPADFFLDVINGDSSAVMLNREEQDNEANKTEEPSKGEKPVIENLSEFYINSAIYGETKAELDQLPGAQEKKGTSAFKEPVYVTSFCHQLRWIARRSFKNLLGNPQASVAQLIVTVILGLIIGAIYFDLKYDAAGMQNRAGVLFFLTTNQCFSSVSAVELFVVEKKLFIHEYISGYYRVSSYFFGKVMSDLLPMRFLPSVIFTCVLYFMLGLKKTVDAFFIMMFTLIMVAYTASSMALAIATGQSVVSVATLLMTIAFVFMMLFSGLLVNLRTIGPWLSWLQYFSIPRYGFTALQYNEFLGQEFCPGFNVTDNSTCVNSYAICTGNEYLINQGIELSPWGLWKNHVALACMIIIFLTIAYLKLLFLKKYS

[5] = target: human ABCB1 (Homo sapiens, UniProt P08183); experiment: Transepithelial transport in monolayers of MDCKII cells over-expressing ABCB1; details: for A to B transport (percentage of drug appearing in the opposite compartment) / B to A transport (percentage of drug appearing in the opposite compartment) / Ratio BA/AB (relative transport ratio): MDCKII over-expressing ABCB1, after 4h, 5 μM (compound 8: 1 μM); for Vectorial transport by ABCB1 (in words): MDCKII transduced with human ABCB1
Sequence of human ABCB1 (P08183 whole entry): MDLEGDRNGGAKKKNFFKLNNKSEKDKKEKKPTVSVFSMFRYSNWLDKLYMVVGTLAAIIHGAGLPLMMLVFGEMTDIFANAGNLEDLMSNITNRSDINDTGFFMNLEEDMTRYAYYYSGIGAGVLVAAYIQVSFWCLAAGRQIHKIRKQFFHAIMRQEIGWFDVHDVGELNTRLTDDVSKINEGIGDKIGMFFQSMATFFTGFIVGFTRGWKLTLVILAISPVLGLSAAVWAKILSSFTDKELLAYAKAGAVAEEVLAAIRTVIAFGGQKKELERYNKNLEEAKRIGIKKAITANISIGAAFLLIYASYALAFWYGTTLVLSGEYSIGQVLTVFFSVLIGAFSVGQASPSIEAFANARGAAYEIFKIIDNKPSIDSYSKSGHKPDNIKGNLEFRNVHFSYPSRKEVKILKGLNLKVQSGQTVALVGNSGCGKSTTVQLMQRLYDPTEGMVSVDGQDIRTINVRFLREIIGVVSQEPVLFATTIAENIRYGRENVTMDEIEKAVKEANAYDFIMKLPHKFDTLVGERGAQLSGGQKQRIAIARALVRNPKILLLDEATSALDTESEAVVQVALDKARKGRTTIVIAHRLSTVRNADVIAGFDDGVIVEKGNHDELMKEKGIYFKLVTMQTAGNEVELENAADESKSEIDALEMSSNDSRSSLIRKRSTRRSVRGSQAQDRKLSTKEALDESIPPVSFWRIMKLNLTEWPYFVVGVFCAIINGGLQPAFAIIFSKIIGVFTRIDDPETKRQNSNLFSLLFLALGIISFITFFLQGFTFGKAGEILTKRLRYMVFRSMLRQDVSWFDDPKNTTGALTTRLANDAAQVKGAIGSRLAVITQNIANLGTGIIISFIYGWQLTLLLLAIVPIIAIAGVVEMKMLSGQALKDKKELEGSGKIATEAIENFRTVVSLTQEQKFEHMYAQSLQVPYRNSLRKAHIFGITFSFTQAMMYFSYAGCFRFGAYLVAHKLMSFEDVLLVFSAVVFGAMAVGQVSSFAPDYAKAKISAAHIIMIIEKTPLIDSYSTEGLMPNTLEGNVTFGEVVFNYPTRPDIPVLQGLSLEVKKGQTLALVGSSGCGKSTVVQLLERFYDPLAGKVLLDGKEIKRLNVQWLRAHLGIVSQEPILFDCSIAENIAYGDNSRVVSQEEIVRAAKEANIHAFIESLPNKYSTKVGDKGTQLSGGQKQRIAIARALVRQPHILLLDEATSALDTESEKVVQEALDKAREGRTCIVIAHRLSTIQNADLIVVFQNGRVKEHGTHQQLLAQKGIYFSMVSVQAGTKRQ

[6] = target: T3, Abcg2 (Mus musculus, UniProt Q7TMS5); experiment: Transepithelial transport in monolayers of MDCKII cells over-expressing Abcg2; format: in vitro ADME, murine; details: mouse, Ratio BA/AB (relative transport ratio), MDCKII over-expressing Abcg2, after 4h, 5 μM (compound 8: 1 μM)
T3 sequence (Q7TMS5 1-657): T2 sequence (Q7TMS5 1-657)

[7] = Transepithelial transport in monolayers of wild-type MDCKII cells; details: dog, MDCK, Ratio BA/AB (relative transport ratio), after 4h, 5 μM (compound 8: 1 μM)
[8] = target: T1, FAAH; format: in vivo, mice
Outline: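 Dosing was i.p. in saline/PEG400/Tween-80 (18:1:1), with kill at 1 h. Brain S1 fraction (1000 × g; 50 μg protein by BCA) was incubated 30 min at 37°C in 50 mM Tris-HCl pH 7.5 with 0.05% fatty acid-free BSA, 10 μM anandamide and [ethanolamine-3H]anandamide (10,000 cpm). The reaction was stopped with chloroform/methanol (1:1), and aqueous-phase radioactivity counted by scintillation. n = 3–4, mean ± SEM, ANOVA with Dunnett's test vs vehicle.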

[9] = Brain-to-plasma ratio of URB937 in wild-type and transporter knockout mice; format: in vivo; details: 5 mg/kg i.p., 1 h
Outline: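 Male 9-week FVB wild-type, Mdr1a/b−/−, Bcrp−/− and Mdr1a/b−/−-Bcrp−/− mice received the test compound i.p. in saline/PEG400/Tween-80 (18:1:1, v/v/v) at 10 mL/kg and were killed 1 h later. Plasma came from cardiac blood spun at 2000 × g for 20 min. Brain was homogenized in 50 mM Tris-HCl pH 7.5/0.32 M sucrose, spun at 1000 × g for 10 min at 4°C, and extracted with methanol/chloroform. Read-out by LC/MS on C18 (m/z 377). n = 3–4, mean ± SEM.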

[10] = after 4h, 5 μM (compound 8: 1 μM)
[11] = MDCKII over-expressing Abcg2, after 4h, 5 μM (compound 8: 1 μM)

Structure (SMILES) | PSA (polar surface area) [1] [Å^2] | Brain ID50 [2] [mg/kg] | A to B transport (percentage of drug appearing in the opposite compartment) [3, 10] [%] | B to A transport (percentage of drug appearing in the opposite compartment) [3, 10] [%] | A to B transport (percentage of drug appearing in the opposite compartment) [4, 11] [%] | B to A transport (percentage of drug appearing in the opposite compartment) [4, 11] [%] | A to B transport (percentage of drug appearing in the opposite compartment) [5] [%] | B to A transport (percentage of drug appearing in the opposite compartment) [5] [%] | Ratio BA/AB (relative transport ratio) [5] | Vectorial transport by ABCB1 (in words) [5] | also measured
N.NC(=O)c1cccc(-c2cc(OC(=O)NC3CCCCC3)ccc2OS(=O)(=O)O)c1 [Compound 9] | 117 | >75 | 7.92 ± 0.41 | 7.49 ± 0.39 |  |  |  |  |  |  | Translocation in apical or basolateral direction (in words) [3]: minimal translocation in either the apical or basolateral direction
CNC(=O)c1cccc(-c2cc(OC(=O)NC3CCCCC3)ccc2O)c1 [Compound 1] | 73 |  | 21.7 ± 0.96 | 48.1 ± 2.33 | 6.99 ± 0.99 | 69.8 ± 16.9 | 8.55 ± 1.79 | 67.4 ± 14.5 |  |  | 
CC(=O)c1cccc(-c2cc(OC(=O)NC3CCCCC3)ccc2O)c1 [Compound 3] | 62 | <1 | 39.4 ± 0.54 | 46.8 ± 2.73 | 24.5 ± 2.39 | 30.5 ± 0.75 | 39.8 ± 1.88 | 57.6 ± 7.90 | 1.44 ± 0.13 | no significant vectorial transport | Transport substrate for Abcg2 (in words) ([4]; MDCKII over-expressing Abcg2): did not behave as a transport substrate for Abcg2; Ratio BA/AB (relative transport ratio) [4, 11]: 1.25 ± 0.13
Cc1ccc(OC(=O)NC2CCCCC2)cc1-c1cccc(C(N)=O)c1 [Compound 8, cyclohexylcarbamic acid 3′-carbamoyl-6-methylbiphenyl-3-yl ester] | 66 |  | 26.0 ± 1.52 | 27.3 ± 3.8 | 5.59 ± 0.58 | 64.8 ± 4.87 | 20.7 ± 1.00 | 35.8 ± 0.43 |  | no significant vectorial transport | efflux ratio at 4 h [6]: ≥ 10; efflux ratio at 4 h [7]: ~1; Ratio BA/AB (relative transport ratio) [3, 10]: 1.06 ± 0.15
NC(=O)c1cccc(-c2cc(OC(=O)NC3CCCCC3)ccc2O)c1 [URB937, cyclohexylcarbamic acid 3′-carbamoyl-6-hydroxybiphenyl-3-yl ester] |  | 40 | 17.78 ± 2.12 | 44.3 ± 5.35 | 1.68 ± 0.12 | 25.9 ± 1.44 | 5.89 ± 1.33 | 50.2 ± 4.02 |  |  | efflux ratio at 4 h [6]: ≥ 10; Effect on brain FAAH activity (in words) ([8]; Mdr1a/b−/−-Bcrp−/− mice, 5 mg/kg i.p.): drastically inhibited; inhibition at 5 mg/kg ([8]; mouse, ip, read-out: Inhibition of brain FAAH): 26%; Effect on brain FAAH activity (in words) ([8]; wild-type mice, 5 mg/kg i.p.): did not affect FAAH activity; Effect on liver FAAH activity (in words) ([8]; wild-type mice, 5 mg/kg i.p.): completely blocked FAAH activity; Brain-to-plasma ratio (in words) ([9]; Abcb1-deficient (Mdr1a/b−/−) mice): not significantly different from controls; Brain-to-plasma ratio (in words) ([9]; Mdr1a/b−/−-Bcrp−/− mice): significantly increased; PSA value [1]: ≥ 80 Å; Brain ID50 relative to dose needed to inhibit FAAH in liver ([2]; brain vs liver): 400 times; Brain FAAH activity median effective dose (ID50) ([2]; brain): 40 mg/kg; Liver FAAH activity ID50 ([2]; peripheral organs such as the liver): 0.1 mg/kg; efflux ratio at 4 h [7]: ≥ 2
CN(C)C(=O)c1cccc(-c2cc(OC(=O)NC3CCCCC3)ccc2O)c1 [Compound 2] | 65 | 5 | 25.6 ± 1.96 | 43.1 ± 4.48 | 6.95 ± 0.42 | 91.0 ± 12.7 | 8.86 ± 0.95 | 58.6 ± 3.85 | 6.65 ± 0.36 |  | 
COc1ccc(OC(=O)NC2CCCCC2)cc1-c1cccc(C(N)=O)c1 [Compound 7] | 74 |  | 29.3 ± 0.44 | 37.1 ± 1.48 | 7.29 ± 1.30 | 98.8 ± 16.6 | 21.6 ± 0.55 | 45.1 ± 3.61 | 2.08 ± 0.11 | no significant vectorial transport | 
COc1ccc2c3c([nH]c2c1)[C@H](CC(C)C)N1C(=O)[C@H](CCC(=O)OC(C)(C)C)NC(=O)[C@@H]1C3 [Ko143, reference compound] |  |  |  |  |  |  |  |  |  |  | Effect of inhibitor on translocation of all compounds (in words) ([4]; MDCKII over-expressing Abcg2, Ko143 1 μM): blocked
O=C(NC1CCCCC1)Oc1ccc(O)c(-c2cccc(C(=O)O)c2)c1 [Compound 4] | 77 | 12 | 4.93 ± 0.88 | 5.21 ± 0.42 |  |  |  |  |  |  | Translocation in apical or basolateral direction (in words) [3]: minimal translocation in either the apical or basolateral direction
